# Assay outcomes (PubChem BioAssay)
# TMEM16A inh – TMEM16A chloride channel inhibitors, primary screen, cell-based, HTS; Anoctamin-1 (Mus musculus), Q8BHY3; HEK293 TMEM16A/YFP iodide influx fluorescence, ionomycin; normalized B-score (activity score, 25-100; higher = stronger inhibition) at 10 µM; 310,000 tested, 1.2% active; AID 588511, 2011;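 active means ratio plate-corrected score three or more library SD toward inhibition, starting fluorescence score within five deviations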;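 further: score derived from kinetic fluorescence span divided by baseline fluorescence per well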
# MC4R ag barr – MC4R agonists recruiting beta-arrestin, primary screen, cell-based, luminescence, agonist arm of biased-ligand search. Melanocortin receptor 4 (Homo sapiens), P32245. U2OS MC4R beta-arrestin complementation; percent of melanotan II response, DMSO zero. activation, % at 8.9 µM. 360,000 tested, 0.98% active. AID 540308, 2011;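 active means activation above a per-plate cutoff, the mean activation of sample wells on that plate plus 3 SD, cut at about 8% in these data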
# m5-HT2A agonist – mouse Htr2a agonists via beta-arrestin recruitment, primary screen, cell-based, luminescence | CHO-K1 mHTR2A beta-arrestin complementation; percent of 30 µM serotonin response | activation, % at 7.6 µM | 360,000 tested, 0.66% active;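 active means activation above a run cutoff, the mean activation of all tested compounds plus 3 SD, cut at about 14% in these data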;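 further: 0% = plate median of compound wells and 100% = 30 µM serotonin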
# Target sequence (P35363 whole entry, looked up): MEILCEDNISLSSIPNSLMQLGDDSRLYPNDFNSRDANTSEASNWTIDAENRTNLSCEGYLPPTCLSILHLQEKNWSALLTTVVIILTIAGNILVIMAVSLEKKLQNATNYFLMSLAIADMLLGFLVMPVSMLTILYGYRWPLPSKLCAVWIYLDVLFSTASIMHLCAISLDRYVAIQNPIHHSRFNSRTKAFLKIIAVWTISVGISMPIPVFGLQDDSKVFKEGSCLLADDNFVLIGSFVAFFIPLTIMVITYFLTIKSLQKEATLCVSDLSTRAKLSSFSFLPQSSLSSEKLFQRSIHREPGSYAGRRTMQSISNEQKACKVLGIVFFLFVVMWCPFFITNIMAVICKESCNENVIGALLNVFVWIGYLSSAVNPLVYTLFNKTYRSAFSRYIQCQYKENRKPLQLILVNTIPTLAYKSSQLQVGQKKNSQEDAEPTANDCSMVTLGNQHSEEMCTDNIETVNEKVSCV
# beta cell repl – inducers of MIN6 beta-cell proliferation, primary screen, ATP luminescence, uHTS | MIN6 cells proliferation, ATPlite luminescence, 48 h; cells starved in 0.2% serum; 100% = growth in 10% serum | proliferation, % at 10 µM | 330,000 tested, 0.29% active;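 active means compounds whose signal lies at least 3.5 SD above the mean of all wells on their plate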;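 further: 0% = DMSO-treated cells in low-serum medium and 100% = 10% serum control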
# MC4R antagonist – MC4R antagonists of cAMP signaling, primary screen, cell-based, TR-FRET, antagonist arm of biased-ligand search; Melanocortin receptor 4 (Homo sapiens), P32245; MC4R-expressing cells, MTII-stimulated cAMP, LANCE TR-FRET; inhibition, % at 6.5 µM; 360,000 tested, 0.48% active; AID 540295, 2011;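 active means inhibition above its plate's cutoff, the mean of tested wells on that plate plus 3 SD, cut at about 29% in these data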;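 further: 0% = Melanotan II alone and 100% = Melanotan II plus saturating MCL0020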
#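 system = U2OS cells with stable human MC4R expression | also added = Melanotan II challenge after compound preincubation | dosing = one concentration, 6.5 µM nominal | incubation = compound 30 min, challenge 1 h, detection 1 h | measured by = TR-FRET with Eu-cAMP and labeled anti-cAMP, 671 nm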
# TMEM16A act – TMEM16A chloride channel activators or potentiators, primary screen, cell-based, HTS | HEK293 TMEM16A/YFP-H148Q/I152L, iodide quench fluorescence; stronger effect = lower value | 340,000 tested, 0.3% active | Anoctamin-1 (Mus musculus), Q8BHY3 | B-score at 10 µM;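 active means fluorescence-ratio B-score plate-corrected deviation score at least 3 library SD below zero, with starting fluorescence score within 5 deviations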;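 further: channel opened by trigger with iodide after compound preincubation; score built on the fluorescence ratio of max minus min over baseline; more negative score means more quench and so TMEM16A activation or potentiation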
# * hit, by the source's call; i = inactive; . = no result given. Most compounds without a hit are left out; they make up all but 3.4% or so of the library.
SMILES,TMEM16A inh,MC4R ag barr,m5-HT2A agonist,beta cell repl,MC4R antagonist,TMEM16A act
Cc1ccc(CCNC(=O)CCCn2nc(C)c3c(C)n(-c4ccc(C)cc4)nc3c2=O)cc1,i,-2,-7,-3,2,i
CC(C)(C)c1ccc(C(=S)N2CCN(c3ccccc3)CC2)cc1,i,9.0*,3,-2,10,i
COc1ccc(C(C)=O)c(Oc2ccc(S(=O)(=O)N3CCOCC3)cn2)c1,.,-2,1,-2,-3,i
CCN(c1cccc(C)c1)S(=O)(=O)c1ccc2c(c1)CCN2C(C)=O,i,-1,1,-2,-5,i
CCN(Cc1cc2ccccc2[nH]c1=O)C(=O)C(C)C,i,1,7,-2,-7,-4.8*
COc1ccc(C(=O)NCC(C)(C)N2CCOCC2)cc1S(=O)(=O)NCc1ccc(Cl)cc1,.,0,-2,.,-2,i
O=C(Nc1ccccc1)Nc1ccc2nnsc2c1,100*,4,-4,-4,11,i
CCCC#Cc1ccc2c(c1)O[C@H](CN(C)S(=O)(=O)c1cccc(OC)c1)[C@H](C)CN([C@H](C)CO)S2(=O)=O,.,-1,1,.,6,.
CC(=O)Nc1cc(-c2cccc(F)c2)cn2c(-c3ccccc3)cnc12,.,9.4*,-7,.,0,.
COc1ccc(C2CC(c3ccccc3)=NN2c2ccc(S(N)(=O)=O)cc2)cc1OC (stereo unspecified),i,-2,-1,-2,14,-6.1*
CCN(CC)C(=O)CN(c1cc2c(cc1OC)oc1ccccc12)S(=O)(=O)c1ccccc1,100*,-1,-8,-3,-2,i
CC(=O)Nc1ccc(-c2sc(Nc3cccc4ccccc34)n[n+]2-c2ccccc2)cc1,i,0,-3,-6,6,-12*
Cc1ccc2nc(NC(=O)CS(=O)(=O)Cc3ccccc3)sc2c1,i,2,-2,-1,1,i
CC(=O)Nc1cccc(-c2ccnc3c2CC(C)(C(=O)NCc2ccncc2)O3)c1 (stereo unspecified),.,-2,6,.,5,.
COC(=O)Cc1ccc(NC(=S)N2CCN(c3ccc(OC)cc3)CC2)cc1,i,-1,0,1,13,i
C/C=C(\C)C(=O)OC1[C@H](OC(C)=O)C2(CO)C(CC1(C)C)C1=CCC3C4(C)CCC(O[C@@H]5O[C@H](C(=O)O)[C@@H](O[C@@H]6O[C@H](CO)[C@@H](O)[C@H](O)[C@H]6O)[C@H](O)[C@H]5O[C@H]5O[C@H](CO)[C@@H](O)[C@H](O)[C@H]5O)[C@](C)(CO)C4CCC3(C)[C@]1(C)C[C@H]2O (stereo partly specified),.,-4,15*,.,95*,-16*
COCCc1ccc(OC2(C)CCN(Cc3ccc(OC)c4ccccc34)C2)cc1 (stereo unspecified),.,1,-7,.,-4,.
CCCNC(=O)C1(C)CCN(C(=O)c2cccc(C#N)c2)C1 (stereo unspecified),.,0,2,.,16,.
C#CCOCCOCCOCCNc1nc(N2CCN(C(=O)CCCCCCCCCCNC(=O)[C@H](CCCN=C(N)N)n3cc(C[C@@H](C)CC)nn3)CC2)nc(N2CCN(C(=O)CCCCCCCCCCNC(=O)[C@@H]([C@H](C)CC)n3cc(CCCCCN)nn3)CC2)n1,25*,.,.,-8,.,.
O=S(=O)(c1ccc(Cl)cc1)N1CCN(S(=O)(=O)N2CCCCCC2)CC1,i,-1,5,-2,17,i
O=C(Nc1ncc(S(=O)(=O)c2ccc([N+](=O)[O-])cc2)s1)c1cccc2ccccc12,25*,-4,1,-3,12,-5.3*
Cc1ccccc1-n1c2nc(=O)n(C)c(=O)c-2cc2ccccc21,100*,-1,1,-2,9,i
O=C1c2ccccc2C(=O)N1CCc1nc(-c2ccccn2)no1,25*,0,2,2,-3,i
c1ccc2c(c1)nc(N1CCOCC1)c1nnnn12,i,0,8,5,4,i
CC(C)(C)c1ccc(C(=O)NC(=S)NNC(=O)COc2ccccc2)cc1,100*,-8,-1,-6,2,-4.6*
SMILES,TMEM16A inh,MC4R ag barr,m5-HT2A agonist,beta cell repl,MC4R antagonist,TMEM16A act
Cc1ccsc1/C=N/NC(=O)CNC(=O)c1ccco1,i,-1,-1,-3,2,i
COc1ccc(C2=Nc3ccccc3N(C(=O)c3ccncc3)C2C(=O)NC(C)(C)C)cc1 (stereo unspecified),.,.,-7,.,.,.
C/C(=N\Nc1nc2ccccc2[nH]1)c1ccc([N+](=O)[O-])cc1,i,9.5*,-4,0,-3,i
O=[N+]([O-])c1ccc(O)c(Nc2ncnc3ccc(Br)cc23)c1,100*,-4,0,-6,-5,i
CCc1ccc(/C=C2\SC(=S)N(CCCC(=O)Nc3ccc(C(=O)O)cc3)C2=O)cc1,100*,-1,5,-4,8,i
Cc1c(NC(=O)c2ccccc2NC(=O)c2ccccc2)cccc1C(=O)O,i,2,6,-4,1,i
COc1cc2oc3ccccc3c2cc1N(CC(=O)N1CCCCC1)S(=O)(=O)c1ccc(C)cc1,i,-1,0,-4,8,-29*
CCCCNC(=O)c1onc(CSc2ccc(C(C)C)cc2)c1C(=O)O,25*,-1,3,.,6,i
COc1cc(/C=C2\C(=N)N3N=CSC3=NC2=O)cc(Br)c1OC(=O)c1ccco1,i,0,2,2,17,-8.9*
Cc1ccc(NC(=O)CSc2ncnc3ccccc23)cc1S(=O)(=O)N1CCOCC1,25*,-1,-2,0,28,i
Cc1csc2c(=O)sc(NC(=O)c3cccs3)nc12,i,8.5*,-1,-2,-17,i
O=C1NC(Cc2ccccc2)c2nc3ccc(F)cc3c(=O)n2-c2cc(Cl)ccc21 (stereo unspecified),.,.,.,0,.,.
CCN(C(=O)COC(=O)CCc1ccc(OC)cc1)c1c(N)n(Cc2ccccc2)c(=O)[nH]c1=O,.,0,4,-4,8,i
COc1ccc(-c2c[n+]3c(n2-c2ccc(C)cc2)CCCCC3)cc1,25*,1,3,-4,1,i
Cc1ccc(NC(=O)c2cccs2)cc1S(=O)(=O)Nc1cccc(Cl)c1,100*,6,11,-1,-2,i
O=C(NCc1ccccc1)c1c(O)c2cccc3c2n(c1=O)CCC3,i,-3,-3,1,2,i
Cc1ccc(S(=O)(=O)N2CCC(C(=O)N3CCCC3C(=O)N[C@@H](CC(C)C)C(=O)NCC(N)=O)CC2)cc1 (stereo partly specified),i,1,0,0,7,i
N#CC(C#N)=C1C=CC=CN1/C(=C\c1ccccc1Cl)C(=O)c1ccccc1,i,-4,-3,.,-11,-8.4*
